Results as given in ChEMBL document CHEMBL5154669, “G-Quadruplex DNA as a Target in Pathogenic Bacteria: Efficacy of an Extended Naphthalene Diimide Ligand and Its Mode of Action” (J Med Chem, 2022).

Legend:
Salmonella enterica [1] = assay: Bacteriostatic activity against Salmonella enterica LMG 07233 assessed as inhibition of bacterial growth; type: functional
Summary of the method: (§1)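 A standard MIC plate (128–2 μM, cMHB, 20 h, 37 °C) was read at OD600. Each well then seeded at 10% a fresh compound-free cMHB plate, grown another 20 h at 37 °C and read at OD600. No growth at the same concentration in both plates counted as bactericidal. Growth above the MIC counted as bacteriostatic. Done in triplicate.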

DNA [2] = assay: Stabilization of Escherichia coli in G-quadruplex DNA GGG GGA GGA GGA CGG GGG assessed as change in melting temperature at 10 uM incubated for 16 hrs by FRET method; type: nucleic-acid assay; conditions: in the assay text read “by CD melting method” for “by FRET method”
Summary of the method: (§2)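 Readout was CD melting, not FRET: 2.5 μM oligonucleotide in 10 mM lithium cacodylate pH 7.4 with KCl set per sequence (initial Tm 60-70 °C). Annealed 95 °C 5 min, cooled to room temperature over 4 h, then ligand 10 μM (4 equiv) equilibrated 16 h at 20 °C. Ellipticity at 260 nm tracked every 0.1 °C, 20-95 °C at 5 °C/min; Tm by van't Hoff two-state fit.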

Enterococcus faecalis [3] = assay: Antibacterial activity against Enterococcus faecalis LMG 16216 assessed as inhibition of bacterial growth incubated for 20 hrs by CLSI based broth microdilution method; type: functional
Summary of the method: (§3)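 Broth microdilution in cation-adjusted Mueller-Hinton broth following CLSI guidelines. DMSO stocks were at 10 mM; compounds were twofold serially diluted over 128 to 2 μM. The inoculum was at 5 × 10⁵, prepared from colonies grown 20 h at 37 °C and adjusted to 0.5 McFarland. Plates ran 20 h at 37 °C with OD600 read-out. MIC was the lowest concentration inhibiting visible growth, in triplicate.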

DNA [4] = assay: Stabilization of Escherichia coli in G-quadruplex DNA GGG GCG GGG TGG GTT GG assessed as change in melting temperature at 10 uM incubated for 16 hrs by CD melting method
Staphylococcus aureus [5] = assay: Antibacterial activity against Staphylococcus aureus LMG 8224; type: functional, organism-based; conditions: DDE = dose-dependent effect
Summary of the method: (§4)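 Cultures were inoculated at 2% and grown at 37 °C, with OD600 read every 5 min for 8 h. NDI-10 was added at exponential-phase onset (~3 h). Concentrations were 32, 16, 8 and 4 μM for E. coli, and 16, 8, 4 and […] μM for the Gram-positive strains.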

DNA [6] = assay: Stabilization of Staphylococcus aureus in G Quadruplex DNA GGGGCTAATTGGGGCTGGTGG assessed as melting at 10 uM incubated for 16 hrs temperature by […]; type: nucleic-acid assay; summary of the method: as §2
Enterococcus faecalis [7] = assay: Antibacterial activity against Enterococcus faecalis V583 assessed as inhibition of bacterial growth incubated for 20 hrs by CLSI based broth microdilution method; type: functional; summary of the method: as §3
Enterobacter cloacae [8] = assay: Bactericidal activity against Enterobacter cloacae LMG 02783 assessed as inhibition of bacterial growth; type: functional; summary of the method: as §1
Pseudomonas aeruginosa [9] = assay: Antibacterial activity against Pseudomonas aeruginosa LMG 6395 assessed as inhibition of bacterial growth incubated for 20 hrs by CLSI based broth microdilution method; type: functional; summary of the method: as §3
Klebsiella pneumoniae [10] = assay: Antibacterial activity against Klebsiella pneumoniae LMG 20218 assessed as inhibition of bacterial growth incubated for 20 hrs by CLSI based broth microdilution method; type: functional; summary of the method: as §3
Enterococcus faecium [11] = assay: Antimicrobial activity against Enterococcus faecium LMG 16003 assessed as inhibition of bacterial growth in presence of D11 incubated for 20 hrs; conditions: LMG 16003, 20 h
DNA [12] = assay: Stabilization of Escherichia coli in G-quadruplex DNA GGT GGG GAG GGG TAA GGG G assessed as change in melting temperature at 10 uM incubated for 16 hrs by FRET method; type: nucleic-acid assay; conditions: in the assay text read “by CD melting method” for “by FRET method”; summary of the method: as §2
Escherichia coli [13] = assay: Antimicrobial activity against Escherichia coli LMG 8223 assessed as inhibition of bacterial growth in presence of D11 incubated for 20 hrs; conditions: LMG 8223, 20 h
Staphylococcus aureus [14] = assay: Antibacterial activity against Staphylococcus aureus LMG 10147 assessed as inhibition of bacterial growth incubated for 20 hrs by CLSI based broth microdilution method; type: functional; summary of the method: as §3
Bacillus cereus [15] = assay: Antibacterial activity against Bacillus cereus ATCC 10987 assessed as inhibition of bacterial growth incubated for 20 hrs by CLSI based broth microdilution method; type: functional; summary of the method: as §3
Bacillus cereus [16] = assay: Bacteriostatic activity against Bacillus cereus ATCC 10987 assessed as inhibition of bacterial growth; type: functional; summary of the method: as §1
Staphylococcus aureus [17] = assay: Antibacterial activity against Staphylococcus aureus LMG 15975 assessed as inhibition of bacterial growth incubated for 20 hrs by CLSI based broth microdilution method; type: functional; summary of the method: as §3
Klebsiella pneumoniae [18] = assay: Antimicrobial activity against Klebsiella pneumoniae LMG 20218 assessed as inhibition of bacterial growth in presence of D11 incubated for 20 hrs; conditions: LMG 20218, 20 h
Escherichia coli [19] = assay: Bactericidal against Escherichia coli LMG 8223 assessed as inhibition of bacterial growth; type: functional; summary of the method: as §1
Acinetobacter baumannii = assay: Bacteriostatic activity against Acinetobacter baumannii LMG 01041 assessed as inhibition of bacterial growth; type: functional; summary of the method: as §1
Salmonella enterica [20] = assay: Antimicrobial activity against Salmonella enterica LMG 07233 assessed as inhibition of bacterial growth in presence of D11 incubated for 20 hrs; conditions: LMG 07233, 20 h
Staphylococcus aureus [21] = assay: Antibacterial activity against Staphylococcus aureus LMG 8224 assessed as inhibition of bacterial growth incubated for 20 hrs by CLSI based broth microdilution method; type: functional; summary of the method: as §3
Staphylococcus aureus [22] = assay: Bacteriostatic activity against Staphylococcus aureus LMG 8224 assessed as inhibition of bacterial growth; type: functional; summary of the method: as §1
DNA [23] = assay: Stabilization of Staphylococcus aureus in G-quadruplex DNA GGGTTTGGGGCGGCGGTTGG assessed as change in melting temperature at 10 uM incubated for 16 hrs by FRET method; type: nucleic-acid assay; conditions: in the assay text read “by CD melting method” for “by FRET method”
DNA [24] = assay: Stabilization of Staphylococcus aureus in G-quadruplex DNA GGA AGG AGG GGT GAC AGG G assessed as change in melting temperature at 10 uM incubated for 16 hrs by […]; type: nucleic-acid assay; summary of the method: as §2
Pseudomonas aeruginosa [25] = assay: Bactericidal activity against Pseudomonas aeruginosa LMG 6395 assessed as inhibition of bacterial growth; type: functional; summary of the method: as §1
Enterobacter cloacae [26] = assay: Antibacterial activity against Enterobacter cloacae LMG 02783 assessed as inhibition of bacterial growth incubated for 20 hrs by CLSI based broth microdilution method; type: functional; summary of the method: as §3
Enterococcus faecium [27] = assay: Antibacterial activity against Enterococcus faecium LMG 16003; type: functional, organism-based; conditions: DDE = dose-dependent effect; summary of the method: as §4
Klebsiella aerogenes = assay: Bacteriostatic activity against Enterobacter aerogenes LMG 02094 assessed as inhibition of bacterial growth; type: functional; summary of the method: as §1
Enterococcus faecium [28] = assay: Bacteriostatic activity against Enterococcus faecium LMG 16003 assessed as inhibition of bacterial growth; type: functional; summary of the method: as §1
Bacillus cereus [29] = assay: Antibacterial activity against Bacillus cereus ATCC 10987; type: functional, organism-based; conditions: DDE = dose-dependent effect; summary of the method: as §4
Enterococcus faecium [30] = assay: Antibacterial activity against Enterococcus faecium LMG 11423 assessed as inhibition of bacterial growth incubated for 20 hrs by CLSI based broth microdilution method; conditions: LMG 11423, 20 h

For `CN(C)CCCn1c(=O)c2ccc3c(=O)n(CCCN(C)C)c(=O)c4c5[nH]c6ccccc6[nH]c5c(c1=O)c2c34.O=C(O)C(F)(F)F.O=C(O)C(F)(F)F`, which MIC (Salmonella enterica [1]) is on record?
Its MIC is 128 µM.

What about the ΔTm (DNA [2]) of the same compound?
Its ΔTm is over 24.8 °C.

What about the MIC (Enterococcus faecalis [3]) of the same compound?
The MIC was 4 µM.

What about the ΔTm (DNA [4]) of the same compound?
The ΔTm was 18.8 °C.

And the Activity (Staphylococcus aureus [5])?
The Activity was “Dde”.

What about the Tm (DNA [6]) of the same compound?
The Tm was 88.3 °C.

And the MIC (Enterococcus faecalis [7])?
The MIC was 4 µM.

And the MIC (Enterobacter cloacae [8])?
The MIC was 8 µM.

What about the MIC (Pseudomonas aeruginosa [9]) of the same compound?
The MIC was 128 µM.

And the MIC (Klebsiella pneumoniae [10])?
Its MIC is over 128 µM.

And the MIC (Enterococcus faecium [11])?
Its MIC is 4 µM.

What about the ΔTm (DNA [12]) of the same compound?
The ΔTm was 31 °C.

What about the MIC (Escherichia coli [13]) of the same compound?
The MIC was under 0.5 µM.

What about the MIC (Staphylococcus aureus [14]) of the same compound?
Its MIC is 16 µM.

What about the MIC (Bacillus cereus [15]) of the same compound?
The MIC was 8 µM.

What about the MIC (Bacillus cereus [16]) of the same compound?
Its MIC is 64 µM.

And the MIC (Staphylococcus aureus [17])?
The MIC was 16 µM.

What about the MIC (Klebsiella pneumoniae [18]) of the same compound?
The MIC was 16 µM.

What about the MIC (Escherichia coli [19]) of the same compound?
Its MIC is 16 µM.

And the MIC (Acinetobacter baumannii)?
The MIC was 128 µM.

And the MIC (Salmonella enterica [20])?
The MIC was under 0.5 µM.

What about the MIC (Staphylococcus aureus [21]) of the same compound?
The MIC was 16 µM.

And the MIC (Staphylococcus aureus [22])?
The MIC was 128 µM.

And the ΔTm (DNA [23])?
The ΔTm was over 35.6 °C.

What about the ΔTm (DNA [24]) of the same compound?
Its ΔTm is over 30.8 °C.

And the MIC (Pseudomonas aeruginosa [25])?
The MIC was 128 µM.

And the MIC (Enterobacter cloacae [26])?
Its MIC is 8 µM.

And the Activity (Enterococcus faecium [27])?
Its Activity is “Dde”.

And the MIC (Klebsiella aerogenes)?
The MIC was over 128 µM.

What about the MIC (Enterococcus faecium [28]) of the same compound?
The MIC was 32 µM.

And the Activity (Bacillus cereus [29])?
Its Activity is “Dde”.

What about the MIC (Enterococcus faecium [30]) of the same compound?
Its MIC is 4 µM.
